Test results: ChEMBL document CHEMBL4251703, “Linker Variation and Structure-Activity Relationship Analyses of Carboxylic Acid-based Small Molecule STAT3 Inhibitors” (ACS Med Chem Lett, 2018)
Active and inactive are the calls of the source. No cut-off for these calls is given here.

Tests used:
[1] = molecular target: Signal transducer and activator of transcription 3 (Mus musculus, UniProt P42227); assay: (§1) Inhibition of STAT3 DNA binding activity in mouse NIH/3T3 nuclear extract preincubated for 30 mins followed by [32P]hSIE addition measured after 30 mins by electrophoretic mobility shift assay
How it was run: (§2)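 STAT3 DNA-binding was measured by EMSA using nuclear extracts of equal total protein from v-Src-transformed fibroblasts containing activated STAT3. Extracts were preincubated for 30 min with 0–100 μM compound, then incubated with radiolabeled hSIE probe.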

[2] = molecular target: Signal transducer and activator of transcription 3 (Mus musculus) (UniProt P42227); assay: as §1; how it was run: as §2
[3] = Solubility of the compound in simulated intestinal fluid at pH 6.8; assay type: physicochemical
How it was run: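 Aqueous solubility was determined in pH 7.4 PBS and in pH 6.8 buffered simulated intestinal fluid, reported in μg/mL.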

[4] = molecular target: Signal transducer and activator of transcription 3 (Homo sapiens) (UniProt P40763); assay: Inhibition of STAT3 in human MDA-MB-231 cells assessed as reduction in p-STAT3(Y705) level at 5 uM after 1 to 24 hrs by immunoblot analysis; assay type: cell-based
[5] = molecular target: Signal transducer and activator of transcription 3 (Homo sapiens) (UniProt P40763); assay: Inhibition of STAT3 in human MDA-MB-468 cells assessed as reduction in p-STAT3(Y705) level at 5 uM after 1 to 24 hrs by immunoblot analysis; assay type: cell-based
MDA-MB-468 = assay: Cytotoxicity against human MDA-MB-468 cells harboring active STAT3 assessed as decrease in cell viability up to 10 uM after 72 hrs by CyQuant dye based assay; assay type: functional
How it was run: (§3)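 Cells were grown in 96-well format and treated once with 0–10 μM compound for 72 h. Viable cells were quantified by CyQuant proliferation assay and plotted as % viability against concentration. Data are mean ± SD of three independent determinations.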

MDA-MB-231 = assay: Cytotoxicity against human MDA-MB-231 cells harboring active STAT3 assessed as decrease in cell viability up to 10 uM after 72 hrs by CyQuant dye based assay; assay type: functional; how it was run: as §3
MCF7 = assay: Cytotoxicity against human MCF7 cells assessed as decrease in cell viability up to 10 uM after 72 hrs by CyQuant dye based assay; assay type: functional; how it was run: as §3

Sequence of Signal transducer and activator of transcription 3 (P42227 whole entry): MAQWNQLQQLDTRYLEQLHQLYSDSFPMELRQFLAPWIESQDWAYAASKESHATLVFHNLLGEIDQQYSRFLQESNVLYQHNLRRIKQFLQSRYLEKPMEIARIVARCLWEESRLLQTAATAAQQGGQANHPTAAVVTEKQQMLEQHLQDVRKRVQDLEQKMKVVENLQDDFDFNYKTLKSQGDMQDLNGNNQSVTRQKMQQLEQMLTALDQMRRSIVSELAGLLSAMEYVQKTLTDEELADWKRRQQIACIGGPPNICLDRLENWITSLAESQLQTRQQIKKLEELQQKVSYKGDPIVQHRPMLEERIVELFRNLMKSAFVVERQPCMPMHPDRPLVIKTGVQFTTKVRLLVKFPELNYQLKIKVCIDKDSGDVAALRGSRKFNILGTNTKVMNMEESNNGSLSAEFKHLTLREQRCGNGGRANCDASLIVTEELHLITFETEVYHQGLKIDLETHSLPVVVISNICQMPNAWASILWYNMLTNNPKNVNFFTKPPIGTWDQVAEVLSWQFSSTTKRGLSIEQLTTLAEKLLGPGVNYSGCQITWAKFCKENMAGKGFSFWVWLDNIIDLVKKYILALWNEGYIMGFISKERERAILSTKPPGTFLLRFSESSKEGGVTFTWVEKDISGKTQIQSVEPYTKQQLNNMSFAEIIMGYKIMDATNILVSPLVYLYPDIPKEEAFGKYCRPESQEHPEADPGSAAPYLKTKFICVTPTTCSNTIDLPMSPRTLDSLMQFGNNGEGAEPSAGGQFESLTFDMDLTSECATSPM
Sequence of Signal transducer and activator of transcription 3 (Mus musculus) (P42227 whole entry): as above
Sequence of Signal transducer and activator of transcription 3 (Homo sapiens) (P40763 whole entry): as the sequence (P42227 whole entry) above, with D760E counted along it

Row | Structure (SMILES) | inhibition [2] | further results
1 | C[C@@H](C(=O)N(Cc1ccc(C2CCCCC2)cc1)c1ccc(C(=O)NO)c(O)c1)N(C)S(=O)(=O)c1c(F)c(F)c(F)c(F)c1F |  | IC50 [1]: 6.8 µM
2 | Cc1cc(C(=O)O)cc(C)c1N(Cc1ccc(C2CCCCC2)cc1)C(=O)CN(C)S(=O)(=O)c1c(F)c(F)c(F)c(F)c1F | inactive | 
3 | CN(CC(=O)N(Cc1ccc(C2CCCCC2)cc1)c1ccc(C(=O)O)c(O)c1)S(=O)(=O)c1cc(F)ccc1F |  | IC50 [1]: > 26 µM
4 | CN([C@H](CN)C(=O)N(Cc1ccc(C2CCCCC2)cc1)c1ccc(C(=O)O)c(O)c1)S(=O)(=O)c1c(F)c(F)c(F)c(F)c1F | Active | 
5 | CC[C@H](C(=O)N(Cc1ccc(C2CCC(F)(F)CC2)cc1)c1ccc(C(=O)O)c(O)c1)N(C)S(=O)(=O)c1c(F)c(F)c(F)c(F)c1F | inactive | 
6 | O=C(O)c1ccc(N(Cc2ccc(C3CCCCC3)cc2)C(=O)[C@H]2CCCN2S(=O)(=O)c2c(F)cc(F)c(F)c2F)cc1O | inactive | 
7 | CN(CC(=O)N(Cc1ccc(C2CCCCC2)cc1)c1ccc(C(=O)O)c(O)c1)S(=O)(=O)c1ccc(F)c(F)c1F |  | IC50 [1]: > 26 µM
8 | CN(CC(=O)N(Cc1ccc(C2CCCCC2)cc1)c1ccc(C(=O)O)c(O)c1)S(=O)(=O)c1cc(C(F)(F)F)cc(C(F)(F)F)c1 |  | IC50 [1]: > 26 µM
9 | CN(CC(=O)N(Cc1ccc(C2CCCCC2)cc1)c1ccc(C(=O)O)c(O)c1)S(=O)(=O)c1cccnc1 |  | IC50 [1]: > 26 µM
10 | CN(CC(=O)N(Cc1ccc(C2CCCCC2)cc1)c1ncc(C(=O)O)o1)S(=O)(=O)c1c(F)c(F)c(F)c(F)c1F | inactive | 
11 | C[C@H](O)[C@H](C(=O)N(Cc1ccc(C2CCCCC2)cc1)c1ccc(C(=O)O)c(O)c1)N(C)S(=O)(=O)c1c(F)c(F)c(F)c(F)c1F | Active | 
12 | C[C@@H](O)[C@@H](C(=O)N(Cc1ccc(C2CCCCC2)cc1)c1ccc(C(=O)O)c(O)c1)N(C)S(=O)(=O)c1c(F)c(F)c(F)c(F)c1F | inactive | 
13 | Cc1cc(N(Cc2ccc(C3CCCCC3)cc2)C(=O)CN(C)S(=O)(=O)c2c(F)c(F)c(F)c(F)c2F)ccc1C(=O)O | inactive | 
14 | CN(CC(=O)N(Cc1ccc(C2CCCCC2)cc1)c1ccc(C(=O)O)nc1)S(=O)(=O)c1c(F)c(F)c(F)c(F)c1F | inactive | 
15 | C[C@H](C(=O)N(Cc1ccc(C2CCCCC2)cc1)c1ccc(C(=O)[O-])c(O)c1)N(C)S(=O)(=O)c1c(F)c(F)c(F)c(F)c1F.[Na+] |  | solubility [3]: 127 µg/mL
16 | CN(CC(=O)N(Cc1ccc(C2CCCCC2)nc1)c1ccc(C(=O)O)c(O)c1)S(=O)(=O)c1c(F)c(F)c(F)c(F)c1F | inactive | 
17 | O=C(NO)c1ccc(N(Cc2ccc(C3CCCCC3)cc2)C(=O)[C@H]2CCCN2S(=O)(=O)c2c(F)c(F)c(F)c(F)c2F)cc1O |  | IC50 [1]: 5.5 µM
18 | CN([C@H](CO)C(=O)N(Cc1ccc(C2CCCCC2)cc1)c1ccc(C(=O)O)c(O)c1)S(=O)(=O)c1c(F)c(F)c(F)c(F)c1F | Active | 
19 | CN(CC(=O)N(Cc1ccc(C2CCNCC2)cc1)c1ccc(C(=O)O)c(O)c1)S(=O)(=O)c1c(F)c(F)c(F)c(F)c1F | inactive | 
20 | CN(CC(=O)N(Cc1ccc(C2CCOCC2)cc1)c1ccc(C(=O)O)c(O)c1)S(=O)(=O)c1c(F)c(F)c(F)c(F)c1F | inactive | 
21 | O=C(O)c1ccc(N(Cc2ccc(C3CCCCC3)cc2)C(=O)[C@H]2CCCN2S(=O)(=O)c2c(F)c(F)c(F)c(F)c2F)c(F)c1 |  | p-STAT3(Y705) reduction (qualitative call) [4]: Active; inhibition [5]: Active

Row | Structure (SMILES) | inhibition [2] | further results
22 | CN([C@@H](CC(=O)O)C(=O)N(Cc1ccc(C2CCCCC2)cc1)c1ccc(C(=O)O)c(O)c1)S(=O)(=O)c1c(F)c(F)c(F)c(F)c1F | inactive | 
23 | C[C@H](C(=O)N(Cc1ccc(C2CCCCC2)cc1)c1c(F)cc(C(=O)O)cc1F)N(C)S(=O)(=O)c1c(F)c(F)c(F)c(F)c1F | inactive | 
24 | CN(CC(=O)N(Cc1ccc(C2CCCCC2)cc1)c1ccc(C(=O)O)c(O)c1)C(=O)c1c(F)c(F)c(F)c(F)c1F | inactive | 
25 | CN(CC(=O)N(Cc1ccc(C2CCCCC2)cc1)c1ccc(C(=O)O)c(O)c1)S(=O)(=O)c1cc(F)cc(F)c1F |  | IC50 [1]: > 26 µM
26 | CN(CC(=O)N(Cc1ccc(C2CCCCC2)cc1)c1ccc(C(=O)O)c(Cl)c1)S(=O)(=O)c1c(F)c(F)c(F)c(F)c1F |  | IC50 [1]: 8.6 to 14.4 µM
27 | CN(CC(=O)N(Cc1ccc(C2CCCCC2)cc1)c1ccc(C(=O)O)c(O)c1)Cc1c(F)c(F)c(F)c(F)c1F | inactive | 
28 | CC[C@@H](C(=O)N(Cc1ccc(C2CCCCC2)cc1)c1ccc(C(=O)O)c(O)c1)N(C)S(=O)(=O)c1c(F)c(F)c(F)c(F)c1F | inactive | 
29 | CN(CC(=O)N(Cc1ccc(C2CCC(F)(F)CC2)cc1)c1ccc(C(=O)O)c(O)c1)S(=O)(=O)c1c(F)c(F)c(F)c(F)c1F | inactive | 
30 | CN([C@H](CO)C(=O)N(Cc1ccc(C2CCCCC2)cc1)c1ccc(C(=O)O)cc1)S(=O)(=O)c1c(F)c(F)c(F)c(F)c1F | Active | 
31 | CN(CC(=O)N(Cc1ccc(C2CCCCC2)cc1)c1ccc(C(=O)O)c(O)c1)S(=O)(=O)c1c(F)cc(F)cc1F |  | IC50 [1]: > 26 µM
32 | CN([C@@H](CN)C(=O)N(Cc1ccc(C2CCCCC2)cc1)c1ccc(C(=O)O)c(O)c1)S(=O)(=O)c1c(F)c(F)c(F)c(F)c1F | inactive | 
33 | CN([C@@H](CCO)C(=O)N(Cc1ccc(C2CCCCC2)cc1)c1ccc(C(=O)O)c(O)c1)S(=O)(=O)c1c(F)c(F)c(F)c(F)c1F | inactive | 
34 | CN(CC(=O)N(Cc1ccc(C2=CCCCCC2)cc1)c1ccc(C(=O)O)cc1)S(=O)(=O)c1c(F)c(F)c(F)c(F)c1F | inactive | 
35 | CN(CC(=O)N(Cc1ccc(C2CCOCC2)cc1)c1ccc(C(=O)NO)c(O)c1)S(=O)(=O)c1c(F)c(F)c(F)c(F)c1F | inactive | 
36 | CN(CC(=O)N(Cc1ccc(C2CCCCCC2)cc1)c1ccc(C(=O)O)cc1)S(=O)(=O)c1c(F)c(F)c(F)c(F)c1F | inactive | 
37 | CN(CC(=O)N(Cc1ccc(C2CCCCC2)cc1)c1ccc(C(=O)O)c(O)c1)S(=O)(=O)c1cc(F)cc(F)c1 |  | IC50 [1]: > 26 µM
38 | CN(CC(=O)N(Cc1ccc(C2CCOCC2)cc1)c1ccc(C(=O)O)cc1)S(=O)(=O)c1c(F)c(F)c(F)c(F)c1F | inactive | 
39 | O=C(O)c1ccc(N(Cc2ccc(C3CCCCC3)cc2)C(=O)[C@H]2CCCN2Cc2c(F)c(F)c(F)c(F)c2F)cc1O | inactive | 
40 | CN([C@H](CCO)C(=O)N(Cc1ccc(C2CCCCC2)cc1)c1ccc(C(=O)O)c(O)c1)S(=O)(=O)c1c(F)c(F)c(F)c(F)c1F | Active | 
41 | O=C(O)c1ccc(N(Cc2ccc(C3CCCCC3)cc2)C(=O)[C@H]2CCCN2S(=O)(=O)c2c(F)c(F)c(F)c(F)c2F)cc1O |  | Activity (MDA-MB-468): Active; Activity (MDA-MB-231): Active; p-STAT3(Y705) reduction (qualitative call) [4]: Active; inhibition [5]: Active; Activity (MCF7): inactive
42 | C[C@H](C(=O)N(Cc1ccc(C2CCCCC2)cc1)c1ccc2cn[nH]c2c1)N(C)S(=O)(=O)c1c(F)c(F)c(F)c(F)c1F | inactive | 

More lines, main results first:

Row | inhibition [2] | Structure (SMILES) | further results
43 | inactive | CN(CC(=O)N(Cc1ccc(C2CCCCC2)cc1)c1cccc(CC(=O)O)c1)S(=O)(=O)c1c(F)c(F)c(F)c(F)c1F | 
44 | inactive | CN(CC(=O)N(Cc1ccc(C2CCCCC2)cc1)c1ccc(C(=O)O)[n+]([O-])c1)S(=O)(=O)c1c(F)c(F)c(F)c(F)c1F | 
45 | inactive | CN([C@@H](CO)C(=O)N(Cc1ccc(C2CCCCC2)cc1)c1ccc(C(=O)O)c(O)c1)S(=O)(=O)c1c(F)c(F)c(F)c(F)c1F | 
46 | inactive | C[C@H](C(=O)N(Cc1ccc(C2CCCCC2)cc1)c1ccc(C(=O)O)c(F)c1)N(C)S(=O)(=O)c1c(F)c(F)c(F)c(F)c1F | 
47 | inactive | CN(CC(=O)N(Cc1ccc(N2CCCCC2)cc1)c1ccc(C(=O)O)cc1)S(=O)(=O)c1c(F)c(F)c(F)c(F)c1F | 
48 | inactive | C[C@H](C(=O)N(Cc1ccc(C2CCOCC2)cc1)c1ccc(C(=O)[O-])c(O)c1)N(C)S(=O)(=O)c1c(F)c(F)c(F)c(F)c1F.[Na+] | 
49 | Active | CN([C@H](CC(=O)O)C(=O)N(Cc1ccc(C2CCCCC2)cc1)c1ccc(C(=O)O)c(O)c1)S(=O)(=O)c1c(F)c(F)c(F)c(F)c1F | 
50 | Active | CC[C@H](C(=O)N(Cc1ccc(C2CCCCC2)cc1)c1ccc(C(=O)O)c(O)c1)N(C)S(=O)(=O)c1c(F)c(F)c(F)c(F)c1F | 
51 | inactive | CN(CC(=O)N(Cc1ccc(C2CCCCC2)cc1)c1nc(C(=O)O)co1)S(=O)(=O)c1c(F)c(F)c(F)c(F)c1F | 
52 | Active | CN([C@H](CO)C(=O)N(Cc1ccc(C2CCCCC2)cc1)c1ccc(C(=O)NO)cc1)S(=O)(=O)c1c(F)c(F)c(F)c(F)c1F | 
53 | inactive | C[C@H](C(=O)N(Cc1ccc(C2CCCCC2)cc1)c1ccc2c(c1)CNC2=O)N(C)S(=O)(=O)c1c(F)c(F)c(F)c(F)c1F | 
54 | inactive | O=C(O)c1ccc(N(Cc2ccc(C3CCCCC3)cc2)C(=O)[C@H]2CCCN2S(=O)(=O)c2cc(F)cc(F)c2F)cc1O | 
55 | inactive | O=C(O)c1ccc(N(Cc2ccc(C3CCCCC3)cc2)C(=O)[C@H]2CCCN2C(=O)c2c(F)c(F)c(F)c(F)c2F)cc1O | 
